From ChEMBL document CHEMBL1122190, “Mammary tumor inhibiting effect of 3,3'-diacetoxy-alpha, beta-dialkylstilbenes and of related stilbene oxides” (1982)
Blank lines part the entries; values can stand above or below the compound they belong to.

Columns and labels:
Mus musculus [1] = assay: Effect on estrogen and progesterone receptors positive hormone-dependent postmenopausal human mammary carcinoma tumor growth in nude mice at 2.4 mg/kg/day; type: functional
Summary of the method: (§1)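 Nude mice carried serially transplanted hormone-dependent human mammary carcinoma. Compounds in olive oil were given sc 6 times a week for 4-5 weeks. Two tumor diameters were measured weekly, and size at treatment start was set as 1. Tumor size was averaged after 5 weeks of therapy.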

[2] = test system: Estrogen receptor (Bos taurus); assay: In vitro relative binding affinity for Estrogen receptor compared to [3H]estradiol
Rattus norvegicus [3] = assay: Percent unchanged DMBA-induced hormone-dependent mammary carcinoma in rats at 1.0 mg/kg/day; type: functional
Summary of the method: (§2)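 Female Sprague-Dawley rats received a single 20 mg DMBA dose by gastric intubation at 50 days of age. About 4 weeks later, rats bearing at least one tumor >140 mm² were grouped in tens. Compounds in olive oil were given sc 6 times a week for 28 days. Tumor area (length × width) was measured twice weekly.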

Rattus norvegicus [4] = assay: Percent partial remission of DMBA-induced hormone-dependent mammary carcinoma in rats at 1.0 mg/kg/day; type: functional; summary of the method: as §2
Mus musculus [5] = assay: Effect on estrogen and progesterone receptors positive hormone-dependent postmenopausal human mammary carcinoma tumor growth in nude mice at 2.0 mg/kg/day; type: functional; summary of the method: as §1
Rattus norvegicus [6] = assay: Percent remission of DMBA-induced hormone-dependent mammary carcinoma in rats at 1.0 mg/kg/day; type: functional; summary of the method: as §2
Rattus norvegicus [7] = assay: Effect on DMBA-induced hormone-dependent mammary carcinoma tumor number in rats at 1.0 mg/kg/day; type: functional; summary of the method: as §2
Rattus norvegicus [8] = assay: Percent progression of DMBA-induced hormone-dependent mammary carcinoma in rats at 1.0 mg/kg/day; type: functional; summary of the method: as §2
Rattus norvegicus [9] = assay: Effect on DMBA-induced hormone-dependent mammary carcinoma tumor growth in rats at 4.0 mg/kg/day (initial tumor number); type: functional; summary of the method: as §2
Rattus norvegicus [10] = assay: Percent remission of DMBA-induced hormone-dependent mammary carcinoma in rats at 4.0 mg/kg/day; type: functional; summary of the method: as §2
Rattus norvegicus [11] = assay: Percent partial remission of DMBA-induced hormone-dependent mammary carcinoma in rats at 0.5 mg/kg/day; type: functional; summary of the method: as §2
[12] = biological target: T1, Estrogen receptor (Mus musculus) (UniProt O08537+P19785); assay: Percent inhibition of estrone-stimulated uterine growth in immature mouse at 5 ug dose; type: functional
Summary of the method: (§3)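 Dorfman uterine weight test in immature female NMRI mice, ten per group, 20 days old and 10-12 g at start. Compounds were given in olive oil sc once daily for 3 days. Mice were killed 24 h after the last injection, and uteri were removed, dried at 100 °C for 24 h and weighed.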

[13] = biological target: T1, Estrogen receptor (Mus musculus); assay: Uterotrophic activity in mice at 80 ug dose; type: functional, tissue-based; settings: Uterus
Summary of the method: (§4)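 Dorfman uterine weight test in immature female NMRI mice (20 days old at start, 10-12 g; ten per group). Compound given sc daily in olive oil for 3 days. Animals killed 24 h after last injection; uteri removed, dried at 100 °C for 24 h and weighed.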

Rattus norvegicus [14] = assay: Effect on DMBA-induced hormone-dependent mammary carcinoma tumor growth in rats at 4.0 mg/kg/day; type: functional; summary of the method: as §2
Rattus norvegicus [15] = assay: Effect on DMBA-induced hormone-dependent mammary carcinoma tumor growth in rats at 1.0 mg/kg/day (initial tumor number); type: functional; summary of the method: as §2
Rattus norvegicus [16] = assay: Effect on DMBA-induced hormone-dependent mammary carcinoma tumor growth in rats at 0.5 mg/kg/day; type: functional; summary of the method: as §2
Rattus norvegicus [17] = assay: Effect on DMBA-induced hormone-dependent mammary carcinoma tumor growth in rats at 1.0 mg/kg/day; type: functional; summary of the method: as §2
Rattus norvegicus [18] = assay: Percent partial remission of DMBA-induced hormone-dependent mammary carcinoma in rats at 4.0 mg/kg/day; type: functional; summary of the method: as §2
Rattus norvegicus [19] = assay: Percent unchanged DMBA-induced hormone-dependent mammary carcinoma in rats at 4.0 mg/kg/day; type: functional; summary of the method: as §2
Rattus norvegicus [20] = assay: Effect on DMBA-induced hormone-dependent mammary carcinoma tumor number in rats at 0.5 mg/kg/day; type: functional; summary of the method: as §2
[21] = biological target: T1, Estrogen receptor (Mus musculus); assay: Uterotrophic activity in mice at 800 ug dose; type: functional, tissue-based; settings: Uterus; summary of the method: as §4
[22] = biological target: T1, Estrogen receptor (Mus musculus); assay: Percent inhibition of estrone-stimulated uterine growth in immature mouse at 100 ug dose; type: functional; summary of the method: as §3
Rattus norvegicus [23] = assay: Percent unchanged DMBA-induced hormone-dependent mammary carcinoma in rats at 0.5 mg/kg/day; type: functional; summary of the method: as §2
Rattus norvegicus [24] = assay: Percent progression of DMBA-induced hormone-dependent mammary carcinoma in rats at 0.5 mg/kg/day (Percent of tumors with progression); type: functional; summary of the method: as §2
[25] = biological target: T1, Estrogen receptor (Mus musculus); assay: Percent inhibition of estrone-stimulated uterine growth in immature mouse at 50 ug dose; type: functional; summary of the method: as §3
[26] = biological target: T1, Estrogen receptor (Mus musculus); assay: Antiuterotrophic activity in mice at 5 ug dose; type: functional; summary of the method: as §3
Rattus norvegicus [27] = assay: Effect on DMBA-induced hormone-dependent mammary carcinoma tumor growth in rats at 0.5 mg/kg/day (initial tumor number); type: functional; summary of the method: as §2
[28] = biological target: T1, Estrogen receptor (Mus musculus); assay: Antiuterotrophic activity in mice at 100 ug dose; type: functional; summary of the method: as §3
Rattus norvegicus [29] = assay: Percent remission of DMBA-induced hormone-dependent mammary carcinoma in rats at 0.5 mg/kg/day; type: functional; summary of the method: as §2
[30] = biological target: T1, Estrogen receptor (Mus musculus); assay: Uterotrophic activity in mice at 8 ug dose; type: functional, tissue-based; settings: Uterus; summary of the method: as §4
Mus musculus [31] = assay: Effect on estrogen and progesterone receptors positive hormone-dependent postmenopausal human mammary carcinoma tumor growth in nude mice at 1.0 mg/kg/day dose; type: functional; summary of the method: as §1
[32] = biological target: T1, Estrogen receptor (Mus musculus); assay: Antiuterotrophic activity in mice at 50 ug dose; type: functional; summary of the method: as §3
Rattus norvegicus [33] = assay: Percent progression of DMBA-induced hormone-dependent mammary carcinoma in rats at 4.0 mg/kg/day; type: functional; summary of the method: as §2
Rattus norvegicus [34] = assay: Effect on DMBA-induced hormone-dependent mammary carcinoma tumor number in rats at 4.0 mg/kg/day; type: functional; summary of the method: as §2
Mus musculus [35] = assay: Effect on estrogen and progesterone receptors positive hormone-dependent postmenopausal human mammary carcinoma tumor growth in nude mice at 2.6 mg/kg/day; type: functional; summary of the method: as §1
[36] = biological target: T1, Estrogen receptor (Mus musculus); assay: Uterotrophic activity in mice at 500 ug dose; type: functional, tissue-based; settings: Uterus; summary of the method: as §4
[37] = biological target: T1, Estrogen receptor (Mus musculus); assay: Uterotrophic activity in mice at 1 ug dose; type: functional, tissue-based; settings: Uterus; summary of the method: as §3
[38] = biological target: T1, Estrogen receptor (Mus musculus); assay: Uterotrophic activity in mice at 50 ug dose; type: functional, tissue-based; settings: Uterus; summary of the method: as §4
[39] = biological target: T1, Estrogen receptor (Mus musculus); assay: Uterotrophic activity in mice at 10 ug dose; type: functional, tissue-based; settings: Uterus; summary of the method: as §3
[40] = biological target: T1, Estrogen receptor (Mus musculus); assay: Uterotrophic activity in mice at 100 ug dose; type: functional, tissue-based; settings: Uterus; summary of the method: as §3
[41] = biological target: T1, Estrogen receptor (Mus musculus); assay: Antiuterotrophic activity in mice at 25 ug dose; type: functional; summary of the method: as §3
[42] = biological target: T1, Estrogen receptor (Mus musculus); assay: Percent inhibition of estrone-stimulated uterine growth in immature mouse at 250 ug dose; type: functional; summary of the method: as §3
[43] = biological target: T1, Estrogen receptor (Mus musculus); assay: Percent inhibition of estrone-stimulated uterine growth in immature mouse at 25 ug dose; type: functional; summary of the method: as §3
[44] = biological target: T1, Estrogen receptor (Mus musculus); assay: Antiuterotrophic activity in mice at 250 ug dose; type: functional; summary of the method: as §3
[45] = biological target: T1, Estrogen receptor (Mus musculus); settings: Uterus

T1 sequence (O08537 whole entry, looked up): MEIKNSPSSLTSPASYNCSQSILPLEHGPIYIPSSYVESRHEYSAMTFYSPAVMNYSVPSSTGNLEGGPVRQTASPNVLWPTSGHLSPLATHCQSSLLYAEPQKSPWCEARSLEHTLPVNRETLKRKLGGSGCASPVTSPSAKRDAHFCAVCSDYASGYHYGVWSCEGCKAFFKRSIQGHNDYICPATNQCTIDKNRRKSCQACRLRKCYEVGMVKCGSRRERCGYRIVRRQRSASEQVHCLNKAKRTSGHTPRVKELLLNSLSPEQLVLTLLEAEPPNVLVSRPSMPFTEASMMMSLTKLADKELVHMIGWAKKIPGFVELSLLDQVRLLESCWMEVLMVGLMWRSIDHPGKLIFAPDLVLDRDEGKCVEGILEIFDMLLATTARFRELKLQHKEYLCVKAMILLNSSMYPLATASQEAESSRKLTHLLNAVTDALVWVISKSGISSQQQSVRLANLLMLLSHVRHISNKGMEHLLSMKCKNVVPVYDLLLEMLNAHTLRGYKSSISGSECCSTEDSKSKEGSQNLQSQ
T1 sequence (P19785 whole entry, looked up): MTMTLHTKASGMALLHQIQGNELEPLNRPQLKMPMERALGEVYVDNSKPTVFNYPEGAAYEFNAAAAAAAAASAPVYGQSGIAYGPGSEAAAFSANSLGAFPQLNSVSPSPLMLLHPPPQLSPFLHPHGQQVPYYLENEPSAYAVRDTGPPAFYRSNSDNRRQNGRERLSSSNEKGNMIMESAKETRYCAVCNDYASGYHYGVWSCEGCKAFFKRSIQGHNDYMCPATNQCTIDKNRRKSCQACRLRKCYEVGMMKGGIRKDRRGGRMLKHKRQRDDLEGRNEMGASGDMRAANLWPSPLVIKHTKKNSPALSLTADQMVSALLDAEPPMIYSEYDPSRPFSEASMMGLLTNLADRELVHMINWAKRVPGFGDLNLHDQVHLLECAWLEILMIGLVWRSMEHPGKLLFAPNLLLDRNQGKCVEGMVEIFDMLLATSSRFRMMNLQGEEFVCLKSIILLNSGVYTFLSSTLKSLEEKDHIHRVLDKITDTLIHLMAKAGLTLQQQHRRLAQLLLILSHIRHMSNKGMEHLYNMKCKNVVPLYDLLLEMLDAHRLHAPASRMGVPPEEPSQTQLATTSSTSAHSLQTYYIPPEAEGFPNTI

RBA [2]: 0.4%
SMILES: CC(=O)Oc1cccc(/C(C)=C(\C)c2cccc(OC(C)=O)c2)c1
Tumor size (Mus musculus [1]): 3.42

RBA [2]: 5.4%
inhibition [12]: 52.5%
Effect [13]: 33
Effect [21]: 43.6
inhibition [22]: 2.7%
inhibition [25]: 34.3%
Effect [26]: 27.6
Effect [28]: 42.2
Effect [30]: 29.4
Effect [32]: 33
SMILES: CCC1(c2cccc(O)c2)OC1(CC)c1cccc(O)c1 (configuration not stated)
Tumors (Rattus norvegicus [3]): 0%
Tumors (Rattus norvegicus [4]): 13%
Tumor size (Mus musculus [5]): 1.85
Tumors (Rattus norvegicus [6]): 76%
No. of tumors (Rattus norvegicus [7]): 10
Tumors (Rattus norvegicus [8]): 10%
No. of tumors (Rattus norvegicus [9]): 29
Tumors (Rattus norvegicus [10]): 61%
Tumors (Rattus norvegicus [11]): 13%
Change (Rattus norvegicus [14]): -16%
No. of tumors (Rattus norvegicus [15]): 31
Change (Rattus norvegicus [16]): 18%
Change (Rattus norvegicus [17]): -52%
Tumors (Rattus norvegicus [18]): 12%
Tumors (Rattus norvegicus [19]): 12%
No. of tumors (Rattus norvegicus [20]): 18
Tumors (Rattus norvegicus [23]): 5%
Tumors (Rattus norvegicus [24]): 13%
No. of tumors (Rattus norvegicus [27]): 27
Tumors (Rattus norvegicus [29]): 69%
Tumor size (Mus musculus [31]): 2.9
Tumors (Rattus norvegicus [33]): 15%
No. of tumors (Rattus norvegicus [34]): 4

RBA [2]: 4.2%
inhibition [12]: 33.5%
Effect [36]: 38.6
Effect [37]: 22.2
inhibition [22]: 0%
Effect [38]: 33.4
inhibition [25]: 22.6%
Effect [26]: 33.2
Effect [39]: 30.3
Effect [40]: 36.2
Effect [28]: 43.7
Effect [32]: 36.4
SMILES: CCC1(c2cccc(OC(C)=O)c2)OC1(CC)c1cccc(OC(C)=O)c1 (configuration not stated)
Tumor size (Mus musculus [35]): 2.38

RBA [2]: 0.8%
Effect [41]: 36.1
inhibition [12]: 17.4%
inhibition [42]: 31.7%
Effect [36]: 20.6
inhibition [22]: 33.4%
inhibition [43]: 23%
Effect [26]: 37.9
Effect [44]: 33.1
Effect [39]: 17
Effect [40]: 15
Effect [28]: 32.6
SMILES: CC(=O)Oc1cccc(C2(C)OC2(C)c2cccc(OC(C)=O)c2)c1 (configuration not stated)
Tumor size (Mus musculus [1]): 2.72

Effect [45]: 40.7
SMILES: C[C@]12CC[C@@H]3c4ccc(O)cc4CC[C@H]3[C@@H]1CCC2=O
